Experimental data as given in ChEMBL document CHEMBL4680335, “Synthesis, anticancer and antimicrobial evaluation of new benzofuran based derivatives: PI3K inhibition, quorum sensing and molecular modeling study” (Bioorg Med Chem, 2021).
≈ marks a conversion by molar mass, not a printed value.

Key:
[1] = system: Pseudomonas aeruginosa; test: Antibacterial activity against Pseudomonas aeruginosa PAO1 assessed as reduction in bacterial growth incubated for 18 hrs by two-fold serial dilution method; assay type: functional
Outline: (§1)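 Broth microdilution per CLSI 2015. Selection: compounds active in agar diffusion. Twofold (1:1) dilutions in 0.1 ml MH broth; inoculum 5 × 10^6 CFU/ml diluted suspension. Ampicillin/clavulanic acid as positive control.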

[2] = system: Staphylococcus aureus; test: Antibacterial activity against Staphylococcus aureus ATCC 29213 assessed as diameter of zone inhibition at 5 mg/ml incubated for 24 hrs by agar plate diffusion method; assay type: functional; conditions: read-out: DIZ
Outline: (§2)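 Cup (well) agar diffusion in Mueller Hinton agar. Overnight MH broth culture diluted to 0.5 McFarland; 20 μL mixed into MH agar at 50 °C, poured into 9-cm plates. Wells cut with a cork borer and filled with 100 μL compound in DMSO (final 5 mg/mL). DMSO as negative control, ampicillin/clavulanic acid as reference. 37 °C, 24 h; inhibition zone diameter in mm.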

[3] = system: Staphylococcus aureus; test: Antibacterial activity against Staphylococcus aureus ATCC 29213 assessed as reduction in bacterial growth incubated for 18 hrs by two-fold serial dilution method; assay type: functional; outline: as §1
[4] = system: Bacillus cereus; test: Antibacterial activity against Bacillus cereus UW85 assessed as diameter of zone inhibition at 5 mg/ml incubated for 24 hrs by agar plate diffusion method; assay type: functional; conditions: read-out: DIZ; outline: as §2
[5] = system: Bacillus cereus; test: Antibacterial activity against Bacillus cereus UW85 assessed as reduction in bacterial growth incubated for 18 hrs by two-fold serial dilution method; assay type: functional; outline: as §1
[6] = system: Escherichia coli; test: Antibacterial activity against Escherichia coli ATCC 12435 assessed as diameter of zone inhibition at 5 mg/ml incubated for 24 hrs by agar plate diffusion method; assay type: functional; conditions: read-out: DIZ; outline: as §2
[7] = system: MCF7; test: Antiproliferative activity against human MCF7 cells assessed as reduction in cell growth; assay type: functional, cell-based
[8] = Inhibition of quorum sensing in Chromobacterium violaceum ATCC 12472 assessed as inhibition zone at 5 mg/ml incubated for 48 hrs by well diffusion method; assay type: functional; conditions: read-out: IZ
Outline: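 Chromobacterium violaceum ATCC 12472 grown in LB broth at 28 °C, 48 h. 50 μL inoculated into 5 ml soft LB agar and overlaid on LB agar plates. Wells received 100 μL compound in DMSO (5 mg/ml); DMSO as negative control. 28 °C, 48 h. Growth-inhibition radius r1 and pigment-plus-growth radius r2 measured; QS inhibition = r2 − r1 (mm).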

[9] = system: HeLa; test: Antiproliferative activity against human HeLa cells assessed as reduction in cell growth; assay type: functional, cell-based
[10] = system: PC-3; test: Antiproliferative activity against human PC3 cells assessed as reduction in cell growth; assay type: functional, cell-based
[11] = system: HepG2; test: Antiproliferative activity against human HepG2 cells assessed as reduction in cell growth; assay type: functional, cell-based
[12] = system: MCF7; test: Induction of apoptosis in human MCF7 cells assessed as early apoptotic cells at […] incubated for 24 hrs by Annexin V-FITC and propidium iodide staining based flow cytometry analysis (reference value: 0.42 %); assay type: functional; parameters: dose or concentration left out as unconfirmed
[13] = Safety index, ratio of IC50 for cytotoxicity against human WI-38 cells to IC50 for antiproliferative activity against human PC-3 cells; assay type: toxicity, cell-based; conditions: WI-38 cells versus PC-3 cells
[14] = molecular target: Phosphatidylinositol 4,5-bisphosphate 3-kinase catalytic subunit alpha isoform (Homo sapiens, UniProt P42336); test: Inhibition of human PI3Kalpha by ELISA
Outline: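 Human PI3Kα activity measured by ELISA in wells coated with a PI3K-specific antibody. Standard or test compound was added at room temperature and absorbance read. A log–log standard curve related absorbance to standard concentration. Percent inhibition was calculated against control, and IC50 was obtained from concentration/inhibition curves.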

[15] = Safety index, ratio of IC50 for cytotoxicity against human WI-38 cells to IC50 for antiproliferative activity against human HepG2 cells; assay type: toxicity, cell-based; conditions: WI-38 cells versus HepG2 cells
[16] = system: MCF7; test: Induction of apoptosis in human MCF7 cells assessed as necrotic cells at […] incubated for 24 hrs by Annexin V-FITC and propidium iodide staining based flow cytometry analysis (reference value: 1.21 %); assay type: functional; parameters: dose or concentration left out as unconfirmed
[17] = system: MCF7; test: Induction of apoptosis in human MCF7 cells assessed as accumulation at preG1 phase at […] incubated for 24 hrs by propidium iodide staining based flow cytometry analysis (reference value: 1.78 %); assay type: functional; parameters: dose or concentration left out as unconfirmed
[18] = system: MCF7; test: Induction of cell cycle arrest in human MCF7 cells assessed as accumulation at G2/M phase at […] incubated for 24 hrs by propidium iodide staining based flow cytometry analysis (reference value: 9.85 %); assay type: functional; parameters: dose or concentration left out as unconfirmed
[19] = Safety index, ratio of IC50 for cytotoxicity against human WI-38 cells to IC50 for antiproliferative activity against human MCF7 cells; assay type: toxicity, cell-based; conditions: WI-38 cells versus MCF7 cells
[20] = Safety index, ratio of IC50 for cytotoxicity against human WI-38 cells to IC50 for antiproliferative activity against human HeLa cells; assay type: toxicity, cell-based; conditions: WI-38 cells versus HeLa cells
[21] = system: MCF7; test: Induction of apoptosis in human MCF7 cells assessed as late apoptotic cells at […] incubated for 24 hrs by Annexin V-FITC and propidium iodide staining based flow cytometry analysis (reference value: 0.15 %); assay type: functional; parameters: dose or concentration left out as unconfirmed
[22] = system: MCF7; test: Induction of cell cycle arrest in human MCF7 cells assessed as accumulation at S phase at […] incubated for 24 hrs by propidium iodide staining based flow cytometry analysis (reference value: 36.26 %); assay type: functional; parameters: dose or concentration left out as unconfirmed
[23] = system: WI-38; test: Cytotoxicity against human WI38 cells by MTT assay; assay type: cell-based
[24] = system: MCF7; test: Induction of cell cycle arrest in human MCF7 cells assessed as accumulation at G0-G1 phase at […] incubated for 24 hrs by propidium iodide staining based flow cytometry analysis (reference value: 53.89 %); assay type: functional; parameters: dose or concentration left out as unconfirmed
[25] = system: Candida albicans; test: Antifungal activity against Candida albicans CS35 assessed as diameter of zone inhibition at 5 mg/ml incubated for 24 hrs by agar plate diffusion method; assay type: functional; conditions: read-out: DIZ
Outline: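 Cup diffusion using Sabouraud's medium for C. albicans. 100 μL compound in DMSO (5 mg/mL) per well, DMSO as negative control, fluconazole as reference. 37 °C, 24 h; inhibition zone diameter in mm.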

[26] = system: Candida albicans; test: Antifungal activity against Candida albicans CS35 assessed as reduction in fungal growth incubated for 18 hrs by two-fold serial dilution method; assay type: functional
Outline: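 Broth microdilution per CLSI M27-A3/M38-A2. Selection: compounds active in agar diffusion. Twofold (1:1) dilutions in 0.1 ml yeast peptone dextrose medium; fluconazole as positive control.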

[27] = system: Pseudomonas aeruginosa; test: Antibacterial activity against Pseudomonas aeruginosa PAO1 assessed as diameter of zone inhibition at 5 mg/ml incubated for 24 hrs by agar plate diffusion method; assay type: functional; conditions: read-out: DIZ; outline: as §2

Sequence of Phosphatidylinositol 4,5-bisphosphate 3-kinase catalytic subunit alpha isoform (P42336 whole entry, canonical isoform): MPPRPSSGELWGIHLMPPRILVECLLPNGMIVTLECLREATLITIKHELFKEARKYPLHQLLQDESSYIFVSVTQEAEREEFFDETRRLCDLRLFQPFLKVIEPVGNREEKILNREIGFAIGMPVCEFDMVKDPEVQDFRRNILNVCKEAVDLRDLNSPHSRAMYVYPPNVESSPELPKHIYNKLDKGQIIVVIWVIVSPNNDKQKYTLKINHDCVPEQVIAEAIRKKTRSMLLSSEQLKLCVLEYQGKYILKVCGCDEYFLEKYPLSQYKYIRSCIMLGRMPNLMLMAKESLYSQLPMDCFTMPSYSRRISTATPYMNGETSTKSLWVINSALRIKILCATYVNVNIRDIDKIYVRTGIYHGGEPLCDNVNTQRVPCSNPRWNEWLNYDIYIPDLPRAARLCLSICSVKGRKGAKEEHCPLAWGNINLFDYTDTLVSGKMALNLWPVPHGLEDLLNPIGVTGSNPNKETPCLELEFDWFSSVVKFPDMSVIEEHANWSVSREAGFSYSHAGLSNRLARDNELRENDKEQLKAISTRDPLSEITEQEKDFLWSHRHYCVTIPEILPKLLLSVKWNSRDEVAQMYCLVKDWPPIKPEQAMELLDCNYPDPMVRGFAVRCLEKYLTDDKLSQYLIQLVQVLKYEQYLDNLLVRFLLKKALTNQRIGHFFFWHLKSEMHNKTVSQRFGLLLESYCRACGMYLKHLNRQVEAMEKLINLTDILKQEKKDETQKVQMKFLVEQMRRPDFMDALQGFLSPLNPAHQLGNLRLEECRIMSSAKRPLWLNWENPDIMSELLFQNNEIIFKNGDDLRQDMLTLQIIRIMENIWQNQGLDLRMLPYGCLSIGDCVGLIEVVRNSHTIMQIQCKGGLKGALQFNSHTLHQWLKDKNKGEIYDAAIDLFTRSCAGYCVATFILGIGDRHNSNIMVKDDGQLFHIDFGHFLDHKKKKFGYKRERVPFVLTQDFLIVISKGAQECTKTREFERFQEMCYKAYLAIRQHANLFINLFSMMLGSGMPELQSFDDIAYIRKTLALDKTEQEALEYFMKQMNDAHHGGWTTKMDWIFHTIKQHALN

CC1(C)S[C@@H]2[C@H](NC(=O)[C@H](N)c3ccccc3)C(=O)N2[C@H]1C(=O)O [AMPICILLIN]
MIC [1]: > 5000 µg/mL
zone of inhibition at 5000 µg/mL [2]: 6 mm
MIC [3]: 128 µg/mL (≈ 366 µM)
zone of inhibition at 5000 µg/mL [4]: 10 mm
MIC [5]: 128 µg/mL (≈ 366 µM)
zone of inhibition at 5000 µg/mL [6]: 10 mm

COc1ccc(-c2csc(N/N=C(\C)c3cc4ccccc4o3)n2)cc1
IC50 [7]: 18.9 µM
zone of inhibition at 5000 µg/mL [8]: 3 mm
IC50 [9]: 18.7 µM
IC50 [10]: 28.9 µM
IC50 [11]: 15.7 µM

C/C(=N\Nc1nc(-c2ccc(Cl)cc2)cs1)c1cc2ccccc2o1
IC50 [7]: 29.9 µM
IC50 [9]: 26.6 µM
IC50 [10]: 38.1 µM
IC50 [11]: 23.2 µM

C/C(=N\Nc1nc(-c2ccc(Br)cc2)cs1)c1cc2ccccc2o1
IC50 [7]: 33.2 µM
IC50 [9]: 32.7 µM
IC50 [10]: 45.2 µM
IC50 [11]: 27.7 µM

C/C(=N\Nc1nc(-c2cc3ccccc3o2)cs1)c1cc2ccccc2o1
IC50 [7]: 25.6 µM
zone of inhibition at 5000 µg/mL [8]: 2 mm
IC50 [9]: 24.1 µM
IC50 [10]: 34.2 µM
IC50 [11]: 21.2 µM

C/C(=N\Nc1nc(-c2ccccc2)cs1)c1cc2ccccc2o1
Activity [12]: 5.92%
IC50 [7]: 8.49 µM
selectivity ratio [13]: 2.49
IC50 [9]: 11.7 µM
IC50 [14]: 4.1 µM
selectivity ratio [15]: 4.04
Activity [16]: 9.36%
IC50 [10]: 16.7 µM
Activity [17]: 29.93%
IC50 [11]: 10.3 µM
Activity [18]: 30.82%
selectivity ratio [19]: 4.91
selectivity ratio [20]: 3.56
Activity [21]: 14.65%
Activity [22]: 29.57%
IC50 [23]: 41.7 µM
Activity [24]: 39.61%

C/C(=N\Nc1nc(-c2ccc(C)cc2)cs1)c1cc2ccccc2o1
IC50 [7]: 11.1 µM
IC50 [9]: 14.3 µM
IC50 [10]: 21.4 µM
IC50 [11]: 14.1 µM

COc1ccc(C(=O)CSC(=S)N/N=C(\C)c2cc3ccccc3o2)cc1
IC50 [7]: 38.4 µM
IC50 [9]: 46.9 µM
MIC [1]: 512 µg/mL (≈ 1280 µM)
IC50 [10]: 73.3 µM
IC50 [11]: 31.9 µM
zone of inhibition at 5000 µg/mL [25]: 5 mm
MIC [26]: 256 µg/mL (≈ 642 µM)
zone of inhibition at 5000 µg/mL [27]: 8 mm

COc1ccc(/N=N/C(C=O)=C(/O)c2cc3ccccc3o2)cc1
zone of inhibition at 5000 µg/mL [2]: 7 mm
IC50 [10]: 56.3 µM
IC50 [11]: 42.1 µM
MIC [3]: 128 µg/mL (≈ 397 µM)
zone of inhibition at 5000 µg/mL [4]: 5 mm
MIC [5]: 265 µg/mL (≈ 822 µM)

C/C(=N\Nc1nc(C)cs1)c1cc2ccccc2o1
IC50 [7]: 4.89 µM
zone of inhibition at 5000 µg/mL [8]: 7 mm
selectivity ratio [13]: 4.93
IC50 [14]: 20.5 µM
selectivity ratio [15]: 11.1
IC50 [10]: 8.99 µM
IC50 [11]: 4 µM
MIC [3]: 64 µg/mL (≈ 236 µM)
selectivity ratio [19]: 9.06
selectivity ratio [20]: 4.94
zone of inhibition at 5000 µg/mL [4]: 11 mm
zone of inhibition at 5000 µg/mL [25]: 10 mm
MIC [26]: 128 µg/mL (≈ 472 µM)
IC50 [23]: 44.3 µM
MIC [5]: 128 µg/mL (≈ 472 µM)

O=CC(/N=N/c1ccc(Cl)cc1)=C(\O)c1cc2ccccc2o1
IC50 [9]: 38.2 µM
zone of inhibition at 5000 µg/mL [2]: 9 mm
IC50 [10]: 51.8 µM
IC50 [11]: 37.3 µM
MIC [3]: 128 µg/mL (≈ 392 µM)
zone of inhibition at 5000 µg/mL [4]: 6 mm
MIC [5]: 256 µg/mL (≈ 783 µM)

CCOC(=O)Cc1csc(N/N=C(\C)c2cc3ccccc3o2)n1
Activity [12]: 3.27%
IC50 [7]: 6.55 µM
zone of inhibition at 5000 µg/mL [8]: 3 mm
selectivity ratio [13]: 2.8
IC50 [9]: 9.26 µM
IC50 [14]: 7.8 µM
selectivity ratio [15]: 4.75
Activity [16]: 6.29%
IC50 [10]: 13.1 µM
Activity [17]: 17.66%
Activity [18]: 22.34%
selectivity ratio [19]: 5.61
selectivity ratio [20]: 3.97
Activity [21]: 8.1%
Activity [22]: 33.71%
IC50 [23]: 36.8 µM
Activity [24]: 43.95%

Cc1ccc(/N=N/C(C=O)=C(/O)c2cc3ccccc3o2)cc1
IC50 [7]: 58.6 µM
MIC [1]: 512 µg/mL (≈ 1670 µM)
zone of inhibition at 5000 µg/mL [2]: 6 mm
IC50 [10]: 62 µM
IC50 [11]: 46.8 µM
MIC [3]: 128 µg/mL (≈ 418 µM)
zone of inhibition at 5000 µg/mL [27]: 10 mm
MIC [5]: 256 µg/mL (≈ 836 µM)

CN1CCN(C(=S)Cc2cc3ccccc3o2)CC1
IC50 [7]: 73.5 µM
IC50 [10]: 83.8 µM
IC50 [11]: 64.5 µM

OC(Cn1cncn1)(Cn1cncn1)c1ccc(F)cc1F [FLUCONAZOLE]
zone of inhibition at 5000 µg/mL [25]: 8 mm
MIC [26]: 256 µg/mL (≈ 836 µM)

O=CC(/N=N/c1ccc([N+](=O)[O-])cc1)=C(\O)c1cc2ccccc2o1
IC50 [7]: 43.2 µM
IC50 [9]: 37.8 µM
MIC [1]: 512 µg/mL (≈ 1520 µM)
zone of inhibition at 5000 µg/mL [2]: 6 mm
IC50 [10]: 49.6 µM
IC50 [11]: 35.4 µM
MIC [3]: 8 µg/mL (≈ 23.7 µM)
zone of inhibition at 5000 µg/mL [25]: 9 mm
MIC [26]: 256 µg/mL (≈ 759 µM)
zone of inhibition at 5000 µg/mL [27]: 10 mm

CN(C)/C=C/C(=O)c1cc2ccccc2o1
zone of inhibition at 5000 µg/mL [8]: 5 mm
MIC [26]: 256 µg/mL (≈ 1190 µM)
